From ChEMBL document CHEMBL1138736, “Imidazoquinoxaline Src-family kinase p56Lck inhibitors: SAR, QSAR, and the discovery of (S)-N-(2-chloro-6-methylphenyl)-2-(3-methyl-1-piperazinyl)imidazo- [1,5-a]pyrido[3,2-e]pyrazin-6-amine (BMS-279700) as a potent and orally active inhibitor with excellent in vivo antiinflammatory activity” (J Med Chem, 2004) come the findings set out here.

Where “and” joins values, the source holds several entries; their conditions need not be identical. Identical values can stand only once. Where only a bound is given, the exact number is not on record here.

Assay [1] is described as follows: Inhibition of Platelet-derived growth factor receptor.
Assay [2] is described as follows: Binding affinity for recombinant Lck/Yes-related tyrosine kinase expressed in insect cells.
Assay [3] addresses Tyrosine-protein kinase SYK (Homo sapiens, UniProt P43405). The experiment in a line: Inhibition of Syk protein tyrosine kinase.
Assay [4] deals with Tyrosine-protein kinase Fyn (Homo sapiens, UniProt P06241). Put plainly: Inhibition of Fyn protein kinase.
The target of assay [5] is T1, Inhibitor of nuclear factor kappa-B kinase subunit alpha (Homo sapiens, UniProt O15111).
T1 sequence (O15111 whole entry): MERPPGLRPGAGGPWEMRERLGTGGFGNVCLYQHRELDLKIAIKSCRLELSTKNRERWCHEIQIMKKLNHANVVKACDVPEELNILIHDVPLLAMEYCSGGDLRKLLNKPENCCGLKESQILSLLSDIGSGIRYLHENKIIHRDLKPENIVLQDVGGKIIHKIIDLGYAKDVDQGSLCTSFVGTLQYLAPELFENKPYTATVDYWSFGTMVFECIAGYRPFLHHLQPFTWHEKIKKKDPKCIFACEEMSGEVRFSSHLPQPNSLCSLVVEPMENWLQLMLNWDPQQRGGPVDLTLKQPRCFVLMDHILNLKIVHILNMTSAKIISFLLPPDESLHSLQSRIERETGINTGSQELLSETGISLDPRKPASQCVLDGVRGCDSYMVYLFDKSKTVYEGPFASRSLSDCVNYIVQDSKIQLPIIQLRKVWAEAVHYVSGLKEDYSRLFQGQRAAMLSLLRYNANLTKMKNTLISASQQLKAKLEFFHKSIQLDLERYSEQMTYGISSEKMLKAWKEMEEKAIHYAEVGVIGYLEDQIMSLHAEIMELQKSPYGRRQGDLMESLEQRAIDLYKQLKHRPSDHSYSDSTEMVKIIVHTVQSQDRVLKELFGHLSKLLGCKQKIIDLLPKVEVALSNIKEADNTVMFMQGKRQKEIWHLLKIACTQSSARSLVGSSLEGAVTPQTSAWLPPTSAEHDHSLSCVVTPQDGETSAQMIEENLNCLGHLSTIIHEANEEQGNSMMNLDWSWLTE
The experiment in a line: Inhibition of I kappa-B kinase alpha.

Assay [6] concerns the target Tyrosine-protein kinase Fgr (Homo sapiens, UniProt P09769). The experiment in a line: Inhibition of Fgr protein kinase.
A short description of assay [7]: Inhibition of p56 Lck tyrosine kinase. Summed up: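 His-tagged recombinant Lck made in insect cells by baculovirus and purified on nickel affinity resin. Kinase buffer is 20 mM MOPS pH 7 with 10 mM MgCl2, and the test compound is present. It is stopped after 10 min with TCA/pyrophosphate then BSA. Enolase is precipitated at 4 °C, filtered and counted by scintillation.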

The nature of assay [8]: Inhibition of Blk kinase.
Assay [9] concerns the target Tyrosine-protein kinase HCK (Homo sapiens, UniProt P08631). The experiment in a line: Inhibition of Hck kinase.
In assay [10] the target is Tyrosine-protein kinase Lyn (Homo sapiens, UniProt P07948). Put plainly: Inhibition of Lyn kinase.
The target in another assay is Protein kinase C (PKC). The experiment in a line: Inhibition of PKC kinase. The format is protein assay.
Assay [11] has as its target Tyrosine-protein kinase Yes (Homo sapiens, UniProt P07947). Put plainly: Inhibition of Yes kinase.
The target of another assay is MAP kinase p38 (Homo sapiens, UniProt O15264+Q15759+Q16539+P53778). Put plainly: Inhibition of p38 MAP-kinase. The format is protein assay.
The target in assay [12] is T2, Tyrosine-protein kinase ZAP-70 (Homo sapiens, UniProt P43403).
T2 sequence (P43403 whole entry): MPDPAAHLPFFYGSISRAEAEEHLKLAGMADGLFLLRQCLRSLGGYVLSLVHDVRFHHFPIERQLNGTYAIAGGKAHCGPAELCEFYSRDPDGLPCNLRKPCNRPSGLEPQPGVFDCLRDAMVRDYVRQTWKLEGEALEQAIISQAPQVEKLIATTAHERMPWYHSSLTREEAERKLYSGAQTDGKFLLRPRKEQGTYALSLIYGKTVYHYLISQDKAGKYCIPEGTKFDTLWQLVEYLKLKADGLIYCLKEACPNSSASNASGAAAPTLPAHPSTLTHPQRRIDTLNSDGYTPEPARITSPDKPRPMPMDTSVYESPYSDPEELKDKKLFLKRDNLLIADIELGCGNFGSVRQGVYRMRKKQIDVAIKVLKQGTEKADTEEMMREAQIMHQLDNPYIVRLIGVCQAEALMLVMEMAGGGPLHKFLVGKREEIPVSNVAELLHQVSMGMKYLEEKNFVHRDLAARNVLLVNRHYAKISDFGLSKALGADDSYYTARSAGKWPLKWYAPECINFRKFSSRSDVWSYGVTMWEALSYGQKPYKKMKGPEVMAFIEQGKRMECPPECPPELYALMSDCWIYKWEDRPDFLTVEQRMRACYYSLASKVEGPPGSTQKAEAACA
Put plainly: Inhibition of Zeta-chain (TCR) associated protein kinase 70 kDa (ZAP-70).

Assay [13] can be described thus: Inhibition of Protein kinase A.
The nature of assay [14]: Inhibition of Human PBL (T cell) proliferation. The format is functional. In a few lines: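 Normal human peripheral blood T cells are added with test compound and anti-CD28 (E.3) antibody to wells precoated with anti-CD3 mAb (G19-4). After 3 days [3H]-thymidine is added, and after further incubation the cells are harvested and incorporation is counted by scintillation.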

Assay [15] deals with T3, Inhibitor of nuclear factor kappa-B kinase subunit beta (Homo sapiens, UniProt O14920).
T3 sequence (O14920 whole entry): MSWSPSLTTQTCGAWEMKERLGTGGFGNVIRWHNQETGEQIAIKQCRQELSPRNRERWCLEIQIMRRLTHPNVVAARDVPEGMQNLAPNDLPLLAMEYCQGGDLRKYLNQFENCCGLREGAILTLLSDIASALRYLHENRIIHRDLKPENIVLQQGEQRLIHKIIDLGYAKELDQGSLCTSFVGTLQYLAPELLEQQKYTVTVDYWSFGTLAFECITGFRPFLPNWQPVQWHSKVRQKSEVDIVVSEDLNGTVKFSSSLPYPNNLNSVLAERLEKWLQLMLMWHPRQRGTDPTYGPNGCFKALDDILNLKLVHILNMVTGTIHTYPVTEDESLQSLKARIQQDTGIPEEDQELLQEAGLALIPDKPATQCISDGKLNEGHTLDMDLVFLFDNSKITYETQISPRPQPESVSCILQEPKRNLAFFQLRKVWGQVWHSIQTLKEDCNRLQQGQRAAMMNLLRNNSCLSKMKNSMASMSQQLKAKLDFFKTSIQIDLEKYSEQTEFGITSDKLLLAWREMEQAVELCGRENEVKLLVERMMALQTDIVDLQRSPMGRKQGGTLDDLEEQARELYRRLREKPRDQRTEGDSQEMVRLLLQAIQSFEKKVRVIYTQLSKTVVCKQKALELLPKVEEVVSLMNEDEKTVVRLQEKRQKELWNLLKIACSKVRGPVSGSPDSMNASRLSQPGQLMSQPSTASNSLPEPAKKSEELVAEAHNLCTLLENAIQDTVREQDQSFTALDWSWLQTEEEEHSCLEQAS
Put plainly: Inhibition of I-kappa-B-kinase beta.

The target of assay [16] is Receptor tyrosine-protein kinase erbB-2 (Homo sapiens, UniProt P04626). The experiment in a line: Inhibition of HER2 kinase.

One may read the IC50 as the concentration needed to halve the response being measured. High values mean a need for much substance, low ones inhibition by little substance. As usually defined, the Kd is the concentration at which binding is half-saturated. By Ki is commonly meant the dissociation constant of the complex between target and ligand, obtained from inhibition or displacement.

Sequence of Tyrosine-protein kinase Yes (P07947 whole entry): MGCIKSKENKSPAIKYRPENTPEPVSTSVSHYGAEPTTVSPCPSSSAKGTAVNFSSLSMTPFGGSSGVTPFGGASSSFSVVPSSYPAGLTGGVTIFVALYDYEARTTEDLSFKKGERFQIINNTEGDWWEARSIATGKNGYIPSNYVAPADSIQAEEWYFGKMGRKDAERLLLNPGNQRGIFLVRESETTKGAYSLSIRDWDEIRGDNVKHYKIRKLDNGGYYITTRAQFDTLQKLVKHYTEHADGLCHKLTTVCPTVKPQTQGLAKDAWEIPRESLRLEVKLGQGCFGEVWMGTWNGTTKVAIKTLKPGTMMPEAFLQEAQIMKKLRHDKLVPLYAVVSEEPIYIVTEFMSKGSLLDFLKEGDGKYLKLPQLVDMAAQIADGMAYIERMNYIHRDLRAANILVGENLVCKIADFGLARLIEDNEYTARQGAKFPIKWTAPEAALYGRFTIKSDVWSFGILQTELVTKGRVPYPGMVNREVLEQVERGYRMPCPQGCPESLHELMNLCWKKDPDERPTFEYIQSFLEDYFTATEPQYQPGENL
Sequence of Tyrosine-protein kinase Fyn (P06241 whole entry): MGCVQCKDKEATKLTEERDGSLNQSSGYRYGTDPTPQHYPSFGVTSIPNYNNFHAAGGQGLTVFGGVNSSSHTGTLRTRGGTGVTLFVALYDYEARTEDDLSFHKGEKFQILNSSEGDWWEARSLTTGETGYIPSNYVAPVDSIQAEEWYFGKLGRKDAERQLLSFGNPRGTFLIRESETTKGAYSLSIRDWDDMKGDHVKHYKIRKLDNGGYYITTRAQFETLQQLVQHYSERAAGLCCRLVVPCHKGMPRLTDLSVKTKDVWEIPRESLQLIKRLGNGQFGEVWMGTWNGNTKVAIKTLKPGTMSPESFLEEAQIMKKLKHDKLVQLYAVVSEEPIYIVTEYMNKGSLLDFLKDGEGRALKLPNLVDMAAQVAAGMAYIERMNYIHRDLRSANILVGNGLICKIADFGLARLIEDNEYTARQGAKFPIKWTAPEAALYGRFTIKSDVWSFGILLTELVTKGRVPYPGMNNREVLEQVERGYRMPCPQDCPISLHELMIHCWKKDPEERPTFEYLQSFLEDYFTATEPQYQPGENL
Sequence of Receptor tyrosine-protein kinase erbB-2 (P04626 whole entry): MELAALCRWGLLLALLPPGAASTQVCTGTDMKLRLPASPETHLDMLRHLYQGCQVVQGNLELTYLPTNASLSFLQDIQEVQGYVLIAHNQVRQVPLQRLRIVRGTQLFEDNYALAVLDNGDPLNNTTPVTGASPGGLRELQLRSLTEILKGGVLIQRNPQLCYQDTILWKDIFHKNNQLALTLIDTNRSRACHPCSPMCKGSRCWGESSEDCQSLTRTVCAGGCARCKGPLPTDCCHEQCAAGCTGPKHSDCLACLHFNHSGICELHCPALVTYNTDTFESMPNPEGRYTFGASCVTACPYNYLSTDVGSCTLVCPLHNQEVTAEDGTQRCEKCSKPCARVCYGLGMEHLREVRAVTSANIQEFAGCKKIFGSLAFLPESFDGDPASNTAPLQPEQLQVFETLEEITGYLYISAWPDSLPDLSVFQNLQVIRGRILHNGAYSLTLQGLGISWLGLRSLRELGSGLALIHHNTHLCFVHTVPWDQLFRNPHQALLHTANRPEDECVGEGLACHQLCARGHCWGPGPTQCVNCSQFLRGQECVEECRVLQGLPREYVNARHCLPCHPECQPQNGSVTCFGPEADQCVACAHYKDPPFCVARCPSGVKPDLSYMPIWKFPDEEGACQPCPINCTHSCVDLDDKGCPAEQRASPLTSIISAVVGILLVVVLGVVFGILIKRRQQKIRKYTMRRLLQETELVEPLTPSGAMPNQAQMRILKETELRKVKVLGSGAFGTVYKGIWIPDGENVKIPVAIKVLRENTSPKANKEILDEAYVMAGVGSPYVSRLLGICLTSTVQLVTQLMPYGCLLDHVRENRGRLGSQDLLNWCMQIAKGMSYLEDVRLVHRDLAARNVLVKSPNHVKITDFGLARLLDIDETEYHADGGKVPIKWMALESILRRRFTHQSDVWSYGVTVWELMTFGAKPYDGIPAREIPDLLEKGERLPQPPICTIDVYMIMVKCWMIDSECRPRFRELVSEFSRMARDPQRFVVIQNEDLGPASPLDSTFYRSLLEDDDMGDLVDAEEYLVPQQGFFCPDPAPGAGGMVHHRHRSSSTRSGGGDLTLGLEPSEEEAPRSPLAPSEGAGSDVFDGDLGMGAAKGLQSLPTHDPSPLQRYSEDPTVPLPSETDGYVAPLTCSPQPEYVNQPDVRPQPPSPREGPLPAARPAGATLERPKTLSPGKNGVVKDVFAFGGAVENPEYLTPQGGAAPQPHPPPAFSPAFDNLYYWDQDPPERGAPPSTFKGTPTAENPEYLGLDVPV
Sequence of Tyrosine-protein kinase HCK (P08631 whole entry): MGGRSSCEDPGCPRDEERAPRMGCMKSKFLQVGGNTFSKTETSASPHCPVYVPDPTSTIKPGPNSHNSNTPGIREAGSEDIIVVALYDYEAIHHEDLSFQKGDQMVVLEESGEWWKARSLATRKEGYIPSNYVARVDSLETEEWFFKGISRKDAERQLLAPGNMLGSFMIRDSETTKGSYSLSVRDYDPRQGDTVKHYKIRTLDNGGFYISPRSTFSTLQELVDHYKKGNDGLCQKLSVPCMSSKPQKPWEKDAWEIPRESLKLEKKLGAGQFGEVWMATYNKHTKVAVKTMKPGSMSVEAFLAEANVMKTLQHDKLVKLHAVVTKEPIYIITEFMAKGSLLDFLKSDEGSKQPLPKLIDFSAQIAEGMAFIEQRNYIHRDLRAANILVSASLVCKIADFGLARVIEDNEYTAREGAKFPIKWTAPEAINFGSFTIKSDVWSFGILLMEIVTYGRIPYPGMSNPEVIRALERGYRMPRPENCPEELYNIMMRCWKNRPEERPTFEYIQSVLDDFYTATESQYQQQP
Sequence of Tyrosine-protein kinase Fgr (P09769 whole entry): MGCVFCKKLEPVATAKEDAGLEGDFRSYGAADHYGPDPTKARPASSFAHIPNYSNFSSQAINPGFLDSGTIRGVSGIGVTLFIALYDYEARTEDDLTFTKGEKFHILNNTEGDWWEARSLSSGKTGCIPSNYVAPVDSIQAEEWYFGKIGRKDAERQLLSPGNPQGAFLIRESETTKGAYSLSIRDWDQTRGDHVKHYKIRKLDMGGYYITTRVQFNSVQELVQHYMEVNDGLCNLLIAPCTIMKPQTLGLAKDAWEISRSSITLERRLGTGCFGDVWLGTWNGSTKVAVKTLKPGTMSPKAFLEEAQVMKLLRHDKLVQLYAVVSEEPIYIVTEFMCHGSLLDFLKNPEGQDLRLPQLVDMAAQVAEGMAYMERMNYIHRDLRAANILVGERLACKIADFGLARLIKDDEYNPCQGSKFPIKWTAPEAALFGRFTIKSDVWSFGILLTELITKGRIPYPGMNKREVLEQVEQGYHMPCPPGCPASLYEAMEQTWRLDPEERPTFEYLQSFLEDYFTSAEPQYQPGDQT
Sequence of Tyrosine-protein kinase Lyn (P07948 whole entry): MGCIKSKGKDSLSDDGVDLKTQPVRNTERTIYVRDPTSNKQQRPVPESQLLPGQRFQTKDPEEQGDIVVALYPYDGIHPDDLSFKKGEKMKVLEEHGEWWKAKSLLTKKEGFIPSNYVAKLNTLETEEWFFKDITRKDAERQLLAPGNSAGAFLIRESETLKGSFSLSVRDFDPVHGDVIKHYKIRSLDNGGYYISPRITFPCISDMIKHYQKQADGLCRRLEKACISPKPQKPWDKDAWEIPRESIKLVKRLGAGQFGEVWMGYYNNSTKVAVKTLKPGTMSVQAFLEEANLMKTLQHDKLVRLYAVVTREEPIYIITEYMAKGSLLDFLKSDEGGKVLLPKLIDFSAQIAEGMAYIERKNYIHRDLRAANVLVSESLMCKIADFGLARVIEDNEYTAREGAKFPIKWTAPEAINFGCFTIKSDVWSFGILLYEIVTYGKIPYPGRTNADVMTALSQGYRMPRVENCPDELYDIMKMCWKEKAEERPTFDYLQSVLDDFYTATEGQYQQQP

`Cc1cccc(Cl)c1Nc1nc2ccc(N3CCN[C@@H](C)C3)nc2n2cncc12`: the IC50 is above 1000 nM in assay [1]; above 10000 nM in assay [3]; 5 nM in [4]; above 10000 nM in assay [5]; 2.8 nM in [6]; 4 nM in assay [7]. Further, the IC50 in assay [8] is 27 nM; in assay [9], 23 nM; in [10], 0.5 nM; on Protein kinase C (PKC) it was above 10000 nM; in assay [11], 4.7 nM; on MAP kinase p38 it was 380 nM. In addition, the IC50 is above 1000 nM in assay [12]; above 10000 nM in assay [13]; 273 nM and > 100 nM in [14]; above 10000 nM in assay [15]; above 1000 nM in assay [16]. In assay [2], the dissociation constant Kd came to 0.17 nM. Moreover, the Ki in assay [2] was 0.55 nM.
